Results: ChEMBL document CHEMBL1649081, “Arylpiperazines for management of benign prostatic hyperplasia: design, synthesis, quantitative structure-activity relationships, and pharmacokinetic studies” (J Med Chem, 2011)
“And” between values parts separate entries of the source, which are not always exact repeats. Equal values may be shown once. The source made the active and inactive calls. No cut-off for these calls is given here.

What was measured:
Cancer cell lines = test: (§1) […] in Sprague-Dawley rat model […] assessed as reduction in prostate weight at 10 mg/k, po administered daily for 21 days measured after 24 hrs post last dose; type: functional
In short: (§2)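 Adult mature Sprague-Dawley rats (n = 5) received an oral 10.0 mg/kg dose as a water/gum acacia suspension daily for 21 days. Controls received vehicle, and a reference antiandrogen served as positive control. At autopsy 24 h after the last dose, prostates were dissected and weighed.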

[1] = as §1; type: functional; in short: as §2
[2] = Cmax in Sprague-Dawley rat serum at 10 mg/kg, po administered as single dose after 1 hr; type: ADME, organism-based; design: dose 10 mg/kg, route oral
In short: (§3)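 Male Sprague-Dawley rats were fasted overnight (12-16 h) and given a single oral 10 mg/kg dose, n = 3 per time point. Animals were killed at intervals up to 24 h and serum, prostate and hypothalamus collected; hypothalamus was pooled from three rats. Analysis was by HPLC (0.01 M sodium acetate pH 6.0/acetonitrile 30:70; LLOQ 10 ng/mL), with noncompartmental parameters.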

[3] = Mean residence time in Sprague-Dawley rat serum at 10 mg/kg, po administered as single dose; type: ADME, organism-based; design: dose 10 mg/kg, route oral; in short: as §3
Hypothalamus = test: AUC (0 to t) in Sprague-Dawley rat hypothalamus at 10 mg/kg, po administered as single dose; type: ADME, organism-based; design: dose 10 mg/kg, route oral; settings: in vivo; in short: as §3
Serum [4] = test: Clearance in Sprague-Dawley rat serum at 10 mg/kg, po administered as single dose; type: ADME, organism-based; design: dose 10 mg/kg, route oral; settings: in vivo; in short: as §3
[5] = Cmax in Sprague-Dawley rat hypothalamus at 10 mg/kg, po administered as single dose after 2 hrs; type: ADME, organism-based; design: dose 10 mg/kg, route oral; in short: as §3
[6] = Cmax in Sprague-Dawley rat prostate gland at 10 mg/kg, po administered as single dose after 1 hr; type: ADME, organism-based; design: dose 10 mg/kg, route oral; in short: as §3
LNCaP [7] = test: Anticancer activity against human LNCAP cells assessed as change in PSA gene expression at 10 umol after 48 hrs by RT-PCR analysis; type: functional
In short: (§4)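 LNCaP cells (androgen-dependent human prostate cancer) were grown in RPMI-1640 with 10% FCS, 100 units/mL penicillin G and 100 μg/mL streptomycin on gelatin-coated plates. They were treated at 10 μmol for 48 h, with flutamide as positive control. PSA is reported as fold change relative to untreated control.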

[8] = Mean residence time in Sprague-Dawley rat hypothalamus at 10 mg/kg, po administered as single dose; type: ADME, organism-based; design: dose 10 mg/kg, route oral; in short: as §3
[9] = Tmax in Sprague-Dawley rat hypothalamus at 10 mg/kg, po administered as single dose after 1 hr; type: ADME, organism-based; design: dose 10 mg/kg, route oral; in short: as §3
[10] = Cmax in Sprague-Dawley rat prostate gland at 10 mg/kg, po administered as single dose after 2 hrs; type: ADME, organism-based; design: dose 10 mg/kg, route oral; in short: as §3
[11] = Cmax in Sprague-Dawley rat hypothalamus at 10 mg/kg, po administered as single dose after 1 hr; type: ADME, organism-based; design: dose 10 mg/kg, route oral; in short: as §3
[12] = Tmax in Sprague-Dawley rat serum at 10 mg/kg, po administered as single dose after 1 hr; type: ADME, organism-based; design: dose 10 mg/kg, route oral; in short: as §3
LNCaP [13] = test: Anticancer activity against human LNCAP cells assessed as change in PSA gene expression at 10 umol after 48 hrs by RT-PCR analysis relative to control; type: functional; in short: as §4
[14] = Tmax in Sprague-Dawley rat prostate gland at 10 mg/kg, po administered as single dose after 1 hr; type: ADME, organism-based; design: dose 10 mg/kg, route oral; in short: as §3
[15] = Tmax in Sprague-Dawley rat hypothalamus at 10 mg/kg, po administered as single dose after 2 hrs; type: ADME, organism-based; design: dose 10 mg/kg, route oral; in short: as §3
[16] = Tmax in Sprague-Dawley rat prostate gland at 10 mg/kg, po administered as single dose after 2 hrs; type: ADME, organism-based; design: dose 10 mg/kg, route oral; in short: as §3
[17] = Ratio of drug level in hypothalamus to prostate in Sprague-Dawley rat at 10 mg/kg, po administered as single dos; type: ADME, organism-based; design: dose 10 mg/kg, route oral; settings: in vivo; in short: as §3
Serum [18] = test: AUC (0 to t) in Sprague-Dawley rat serum at 10 mg/kg, po administered as single dose; type: ADME, organism-based; design: dose 10 mg/kg, route oral; settings: in vivo; in short: as §3
[19] = Mean residence time in Sprague-Dawley rat prostate gland at 10 mg/kg, po administered as single dose; type: ADME, organism-based; design: dose 10 mg/kg, route oral; in short: as §3
[20] = molecular target: T1, Estrogen receptor (Homo sapiens) (UniProt P03372); test: Induction of ERalpha in human LNCAP cells at 10 umol relative to control; type: cell-based
T1 sequence (whole entry): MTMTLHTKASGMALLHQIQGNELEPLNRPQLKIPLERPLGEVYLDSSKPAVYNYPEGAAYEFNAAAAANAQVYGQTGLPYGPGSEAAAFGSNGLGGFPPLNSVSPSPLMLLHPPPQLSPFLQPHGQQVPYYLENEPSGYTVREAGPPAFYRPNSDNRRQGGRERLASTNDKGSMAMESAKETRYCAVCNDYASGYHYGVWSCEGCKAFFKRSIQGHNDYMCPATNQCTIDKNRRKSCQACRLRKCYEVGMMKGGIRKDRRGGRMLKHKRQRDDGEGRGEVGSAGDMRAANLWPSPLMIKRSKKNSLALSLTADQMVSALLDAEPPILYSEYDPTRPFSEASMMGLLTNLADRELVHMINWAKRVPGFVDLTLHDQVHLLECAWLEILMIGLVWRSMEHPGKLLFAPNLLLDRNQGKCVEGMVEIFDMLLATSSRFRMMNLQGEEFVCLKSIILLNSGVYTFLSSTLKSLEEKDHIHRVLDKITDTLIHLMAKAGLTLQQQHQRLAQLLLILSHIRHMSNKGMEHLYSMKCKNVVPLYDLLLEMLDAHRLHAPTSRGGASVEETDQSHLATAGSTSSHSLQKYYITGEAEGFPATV
In short: (§5)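 LNCaP cells were grown in RPMI-1640 with 10% FCS, penicillin and streptomycin on gelatin-coated plates to 80% confluence, then treated at 10.0 μmol for 24 h, with flutamide as comparator. Total RNA was extracted with Trireagent, and ER-α/ER-β mRNA was measured by real-time PCR. Results are fold change versus control, mean ± SE of three values.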

[21] = Tmax in Sprague-Dawley rat serum at 10 mg/kg, po administered as single dose after 2 hrs; type: ADME, organism-based; design: dose 10 mg/kg, route oral; in short: as §3
[22] = molecular target: T1, Estrogen receptor (Homo sapiens); test: Induction of ERalpha in human prostate cells at 10 umol relative to control; type: cell-based
In short: (§6)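 ER-α and ER-β mRNA were measured by real-time PCR in two cell types: primary BPH-derived human stromal cells (passages 4-6; DMEM/Ham's F-12, 10% FCS) and LNCaP cells (RPMI-1640, 10% FCS, gelatin-coated). Cells at 80% confluence were treated with 10.0 μmol for 24 h, then total RNA was extracted. Results are fold change versus control, mean ± SE of three values.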

[23] = Ratio of drug level in serum to prostate in Sprague-Dawley rat at 10 mg/kg, po administered as single dos; type: ADME, organism-based, Prostate gland; design: dose 10 mg/kg, route oral; settings: in vivo; in short: as §3
[24] = AUC (0 to t) in Sprague-Dawley rat prostate gland at 10 mg/kg, po administered as single dose; type: ADME, organism-based; design: dose 10 mg/kg, route oral; settings: in vivo; in short: as §3
[25] = molecular target: Estrogen receptor beta (Homo sapiens) (UniProt Q92731); test: Induction of ERbeta in human prostate cells at 10 umol relative to control; type: cell-based; in short: as §6
Sequence of Estrogen receptor beta (Homo sapiens) (Q92731 whole entry): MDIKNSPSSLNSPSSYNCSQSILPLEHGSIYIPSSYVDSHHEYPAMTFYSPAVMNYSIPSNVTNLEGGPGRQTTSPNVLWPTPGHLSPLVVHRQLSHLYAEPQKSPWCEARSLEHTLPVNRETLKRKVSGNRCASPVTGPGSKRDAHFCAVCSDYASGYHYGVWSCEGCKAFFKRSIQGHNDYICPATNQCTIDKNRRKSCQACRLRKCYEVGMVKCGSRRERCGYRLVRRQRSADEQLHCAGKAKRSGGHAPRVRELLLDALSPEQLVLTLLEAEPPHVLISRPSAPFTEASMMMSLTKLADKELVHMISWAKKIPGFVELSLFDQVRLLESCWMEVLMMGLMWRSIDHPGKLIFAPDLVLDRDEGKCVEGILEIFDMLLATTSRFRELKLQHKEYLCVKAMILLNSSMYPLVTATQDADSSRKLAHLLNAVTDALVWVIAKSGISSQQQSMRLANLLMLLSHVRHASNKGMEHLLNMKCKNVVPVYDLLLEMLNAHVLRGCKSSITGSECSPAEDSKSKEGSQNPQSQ

[26] = Cmax in Sprague-Dawley rat serum at 10 mg/kg, po administered as single dose after 2 hrs; type: ADME, organism-based; design: dose 10 mg/kg, route oral; in short: as §3
[27] = molecular target: Estrogen receptor beta (Homo sapiens) (UniProt Q92731); test: Induction of ERbeta in human LNCAP cells at 10 umol relative to control; type: cell-based; in short: as §5

## O=[N+]([O-])c1ccccc1N1CCN(c2cccc(Cl)c2)CC1
Cancer cell lines
  Activity: inactive

## O=[N+]([O-])c1ccc(N2CCN(c3ccccn3)CC2)cc1
[1]
  inhibition (INH): 15% and 24%

## O=C(c1ccccc1)N1CCN(c2cccc(C(F)(F)F)c2)CC1
[1]
  inhibition (INH): 15%

## O=[N+]([O-])c1ccc(CN2CCN(c3cccc(Cl)c3)CC2)cc1
[1]
  inhibition (INH): 15%

## O=[N+]([O-])c1ccc(N2CCN(c3cccc(Cl)c3)CC2)c(C(F)(F)F)c1
[1]
  inhibition (INH): 15% and 24%

## O=[N+]([O-])c1ccc(N2CCN(c3ccccn3)CC2)c(C(F)(F)F)c1
[1]
  inhibition (INH): 15% and 24%

## O=C(c1ccc(C(F)(F)F)cc1)N1CCN(c2ccccn2)CC1
[1]
  inhibition (INH): 15%

## O=[N+]([O-])c1cc(C(F)(F)F)ccc1N1CCN(c2ccc(F)cc2)CC1
[1]
  inhibition (INH): 15%

## O=[N+]([O-])c1ccc(N2CCN(c3ncccn3)CC2)c(C(F)(F)F)c1
[1]
  inhibition (INH): 15% and 24%

## O=C(c1ccc(C(F)(F)F)cc1)N1CCN(c2cccc(C(F)(F)F)c2)CC1
[1]
  inhibition (INH): 15%

## O=[N+]([O-])c1ccc(N2CCN(c3cccc(C(F)(F)F)c3)CC2)c(C(F)(F)F)c1
[2]
  Cmax: 106 ng/mL
[3]
  MRT: 6.97 h
Hypothalamus
  AUC: 2000 ng·h/g
Serum [4]
  CL: 0.17 mL/min/kg
[5]
  Cmax: 124 ng/g
[6]
  Cmax: 442 ng/g
LNCaP [7]
  inhibition (INH): 90%
[8]
  MRT: 11.6 h
[9]
  Tmax: 1 h
[10]
  Cmax: 365 ng/g
[11]
  Cmax: 99.5 ng/g
[12]
  Tmax: 0.5 h
LNCaP [13]
  fold change (FC): 0.106
[14]
  Tmax: 1.5 h
[15]
  Tmax: 2 h
[16]
  Tmax: 6 h
[17]
  Ratio: 0.35
Serum [18]
  AUC: 712 ng·h/mL
[19]
  MRT: 11 h
[20]
  fold change (FC): 11
[21]
  Tmax: 2 h
[1]
  inhibition (INH): 15% and 24%
[22]
  fold change (FC): 3
[23]
  Ratio: 0.13
[24]
  AUC: 5650 ng·h/g
[25]
  fold change (FC): 6
[26]
  Cmax: 139 ng/mL
[27]
  fold change (FC): 16

## O=[N+]([O-])c1cc(C(F)(F)F)ccc1N1CCN(c2cccc(Cl)c2)CC1
[1]
  inhibition (INH): 15%

## O=C(c1ccccc1)N1CCN(c2ncccn2)CC1
[1]
  inhibition (INH): 10%

## O=C(c1ccccc1)N1CCN(c2cccc(Cl)c2)CC1
[1]
  inhibition (INH): 10%

## O=[N+]([O-])c1cc(C(F)(F)F)ccc1N1CCN(c2cccc(C(F)(F)F)c2)CC1
[1]
  inhibition (INH): 15% and 24%

## O=[N+]([O-])c1cc(C(F)(F)F)ccc1N1CCN(c2ccccn2)CC1
[1]
  inhibition (INH): 15%

## O=[N+]([O-])c1ccccc1N1CCN(c2ccccn2)CC1
[1]
  inhibition (INH): 15%

## O=C(c1ccccc1)N1CCN(c2ccccn2)CC1
[1]
  inhibition (INH): 10%

## O=C(c1ccc(C(F)(F)F)cc1)N1CCN(c2cccc(Cl)c2)CC1
[1]
  inhibition (INH): 10%

## O=[N+]([O-])c1cc(C(F)(F)F)ccc1N1CCN(c2ncccn2)CC1
[1]
  inhibition (INH): 15% and 24%

## CC(C)C(=O)Nc1ccc([N+](=O)[O-])c(C(F)(F)F)c1 [FLUTAMIDE]
LNCaP [7]
  inhibition (INH): 99%
LNCaP [13]
  fold change (FC): 0.01
[20]
  fold change (FC): 11
[27]
  fold change (FC): 14

## O=[N+]([O-])c1ccc(CN2CCN(c3cccc(C(F)(F)F)c3)CC2)cc1
[1]
  inhibition (INH): 15%

## O=[N+]([O-])c1ccc(CN2CCN(c3ccccn3)CC2)cc1
[1]
  inhibition (INH): 15%

## O=C(c1ccccc1[N+](=O)[O-])N1CCN(c2ccccn2)CC1
[1]
  inhibition (INH): 15%

## O=C(c1ccccc1[N+](=O)[O-])N1CCN(c2cccc(C(F)(F)F)c2)CC1
[1]
  inhibition (INH): 15%

## O=[N+]([O-])c1ccc(N2CCN(c3ccc(F)cc3)CC2)c(C(F)(F)F)c1
[1]
  inhibition (INH): 15% and 24%

## O=[N+]([O-])c1ccccc1N1CCN(c2cccc(C(F)(F)F)c2)CC1
Cancer cell lines
  Activity: inactive

## O=[N+]([O-])c1ccc(CN2CCN(c3ncccn3)CC2)cc1
[1]
  inhibition (INH): 15% and 24%
